Among the data in ChEMBL document CHEMBL4152298, “Total synthesis of acylphloroglucinols and their antibacterial activities against clinical isolates of multi-drug resistant (MDR) and methicillin-resistant strains of Staphylococcus aureus” (2018) are MIC values, retold here.

Assay type in all cases: functional
The test system of assay [1] is Staphylococcus aureus. Put plainly: Antibacterial activity against methicillin-resistant Staphylococcus aureus isolate XU212 harboring TetK tetracycline efflux pump by MTT dye based assay. In outline:
(§1)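 Strains grown on nutrient agar for 24 h at 37 °C before testing. Compounds dissolved in DMSO, diluted in MHB to 512 mg/L stock. Two-fold serial broth microdilution in MHB, final 128 to 0.25 mg/L in the initial evaluation. Final DMSO 1.56% to 0.0031% v/v. Inoculum 5×10^5 cfu/mL, 37 °C incubation, duplicates. MTT added for 20 min. MIC is the lowest concentration with no colour change.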

In assay [2] the test system is Staphylococcus aureus. The experiment in a line: Antibacterial activity against Staphylococcus aureus SA1199B over-expressing NorA by MTT dye based assay. In outline: as §1
A general note: Tetrazolium assays rely on reduction of a dye to a coloured formazan, in cell work by metabolically active cells.

Assay [3] has as its system Staphylococcus aureus. Put plainly: Antibacterial activity against Staphylococcus aureus ATCC 25923 by MTT dye based assay. The essentials: as §1
Assay [4] relates to Staphylococcus aureus. The experiment in a line: Antibacterial activity against Staphylococcus aureus RN4220 harboring MsrA macrolide efflux protein by MTT dye based assay. In outline:
as §1

In assay [5] the test system is Staphylococcus aureus. The experiment in a line: Antibacterial activity against methicillin-resistant Staphylococcus aureus EMRSA16 by MTT dye based assay. In outline:
as §1

The subject of assay [6] is Staphylococcus aureus. Put plainly: Antibacterial activity against methicillin-resistant Staphylococcus aureus EMRSA15 by MTT dye based assay. In outline: as §1

The MIC is the smallest concentration in the dilution series that meets the test's criterion for growth inhibition. A low value points to inhibition by little substance.

SMILES strings stand for the structures. Values after ≈ are worked out from the molar mass of the structure shown. A value given as a limit tells only on which side of the number the result lay.

As for `CCC(=O)c1c(O)cc(O)cc1OC/C=C(\C)CCC=C(C)C`, the MIC in assay [1] was found to be 1 µg/mL (≈ 3.14 µM); in assay [2], 2 µg/mL (≈ 6.28 µM); in assay [3], 2 µg/mL (≈ 6.28 µM); in assay [4], 1 µg/mL (≈ 3.14 µM); in assay [5], 1 µg/mL (≈ 3.14 µM); in assay [6], 2 µg/mL (≈ 6.28 µM).

`CN[C@H](CC(C)C)C(=O)N[C@H]1C(=O)N[C@@H](CC(N)=O)C(=O)N[C@H]2C(=O)N[C@H]3C(=O)N[C@H](C(=O)N[C@H](C(=O)O)c4cc(O)cc(O)c4-c4cc3ccc4O)[C@H](O)c3ccc(c(Cl)c3)Oc3cc2cc(c3O[C@@H]2O[C@H](CO)[C@@H](O)[C@H](O)[C@H]2O[C@H]2C[C@](C)(N)[C@H](O)[C@H](C)O2)Oc2ccc(cc2Cl)[C@H]1O` [VANCOMYCIN]: the MIC in assay [2], in assay [3], in assay [5] and in assay [6] was 0.25 µg/mL (≈ 0.173 µM) in each case.

With `CC[C@H](C)C(=O)c1c(O)cc(O)cc1OCc1ccccc1`, the MIC in assay [1] was 4 µg/mL (≈ 13.3 µM); in assay [2], 8 µg/mL (≈ 26.6 µM); in assay [3], 4 µg/mL (≈ 13.3 µM); in assay [4], 4 to 8 µg/mL (≈ 13.3 to 26.6 µM); in assay [5], 4 µg/mL (≈ 13.3 µM); in assay [6], 8 µg/mL (≈ 26.6 µM).

For `CC[C@H](C)C(=O)c1c(O)cc(O)cc1OC/C=C(\C)CCC=C(C)C` [OLYMPICIN A], the MIC in assay [1] amounted to 0.5 µg/mL (≈ 1.44 µM); in assay [2] it was 1 µg/mL (≈ 2.89 µM); in assay [3], 1 µg/mL (≈ 2.89 µM); in assay [4] it was 1 µg/mL (≈ 2.89 µM); in assay [5] it was 0.5 µg/mL (≈ 1.44 µM); in assay [6] it was 1 µg/mL (≈ 2.89 µM).

Turning to `CC[C@H](C)C(=O)c1c(O)cc(O)cc1OCCC(C)C`, the MIC in assay [1] is 4 µg/mL (≈ 14.3 µM); in assay [2], 2 µg/mL (≈ 7.13 µM); in assay [3] it was 2 µg/mL (≈ 7.13 µM); in assay [4] it was 2 µg/mL (≈ 7.13 µM); in assay [5] it was 2 to 4 µg/mL (≈ 7.13 to 14.3 µM); in assay [6], 2 to 4 µg/mL (≈ 7.13 to 14.3 µM).

As to `CC[C@H](C)C(=O)c1c(O)cc(O)cc1OCC=C(C)C`, the MIC in assay [1] is 4 to 8 µg/mL (≈ 14.4 to 28.7 µM); in assay [2], 16 µg/mL (≈ 57.5 µM); in assay [3] it was 8 µg/mL (≈ 28.7 µM); in assay [4], 8 µg/mL (≈ 28.7 µM); in assay [5], 4 µg/mL (≈ 14.4 µM); in assay [6], 16 µg/mL (≈ 57.5 µM).

For `CC(=O)c1c(O)cc(O)cc1OC/C=C(\C)CCC=C(C)C`, the MIC in assay [1] came out at 8 µg/mL (≈ 26.3 µM); in assay [2], 8 µg/mL (≈ 26.3 µM); in assay [3], 16 µg/mL (≈ 52.6 µM); in assay [4], 8 µg/mL (≈ 26.3 µM); in assay [5], 4 µg/mL (≈ 13.1 µM); in assay [6], 16 µg/mL (≈ 52.6 µM).

With `CCn1cc(C(=O)O)c(=O)c2cc(F)c(N3CCNCC3)cc21` [NORFLOXACIN], the MIC in assay [1] stood at 8 µg/mL (≈ 25.1 µM); in assay [2], 32 µg/mL (≈ 100 µM); in assay [3] it was 0.5 µg/mL (≈ 1.57 µM); in assay [4] it was 0.5 µg/mL (≈ 1.57 µM); in assay [5] it was 256 µg/mL (≈ 802 µM); in assay [6], 0.5 µg/mL (≈ 1.57 µM).

As for `CCCC(=O)c1c(O)cc(O)cc1OC/C=C(\C)CCC=C(C)C`, the MIC in assay [1] came out at 2 µg/mL (≈ 6.02 µM); in assay [2] it was 2 µg/mL (≈ 6.02 µM); in assay [3] it was 2 µg/mL (≈ 6.02 µM); in assay [4], 2 µg/mL (≈ 6.02 µM); in assay [5] it was 1 µg/mL (≈ 3.01 µM); in assay [6], 2 µg/mL (≈ 6.02 µM).

In the case of `CC[C@H](C)C(=O)c1c(O)cc(O)cc1OC/C=C(\C)CC/C=C(\C)CCC=C(C)C`, the MIC in assay [1], in assay [2], in assay [3], in assay [4], in assay [5] and in assay [6] was greater than 512 µg/mL each time.

Consider `CCCCC(=O)c1c(O)cc(O)cc1OC/C=C(\C)CCC=C(C)C`, for which the MIC in assay [1] is 0.5 µg/mL (≈ 1.44 µM); in assay [2] it was 1 µg/mL (≈ 2.89 µM); in assay [3] it was 0.5 µg/mL (≈ 1.44 µM); in assay [4] it was 0.5 µg/mL (≈ 1.44 µM); in assay [5], 0.5 µg/mL (≈ 1.44 µM); in assay [6], 1 µg/mL (≈ 2.89 µM).

On to `CCCCCCCCCCCCCCCCCC(=O)c1c(O)cc(O)cc1OC/C=C(\C)CCC=C(C)C`, for which the MIC in assay [1], in assay [2], in assay [3], in assay [4], in assay [5] and in assay [6] was greater than 512 µg/mL each time.

With `CCCCCCCCCCOc1cc(O)cc(O)c1C(=O)[C@@H](C)CC`, the MIC in assay [1] was 2 to 4 µg/mL (≈ 5.71 to 11.4 µM); in assay [2], 2 µg/mL (≈ 5.71 µM); in assay [3], 1 to 2 µg/mL (≈ 2.85 to 5.71 µM); in assay [4], 1 µg/mL (≈ 2.85 µM); in assay [5], 0.25 µg/mL (≈ 0.713 µM); in assay [6], 0.5 to 1 µg/mL (≈ 1.43 to 2.85 µM).

Regarding `CCCCCCCCCCCCCCCCCCOc1cc(O)cc(O)c1C(=O)[C@@H](C)CC`, the MIC in assay [1], in assay [2], in assay [3], in assay [4], in assay [5] and in assay [6] was greater than 512 µg/mL throughout.

With `CC[C@H](C)C(=O)c1c(O)cc(O)cc1OCCC(C)CCCC(C)C` (some centres not stated), the MIC was 1 µg/mL (≈ 2.85 µM) in assay [1]; 0.5 to 1 µg/mL (≈ 1.43 to 2.85 µM) in assay [2]; 1 µg/mL (≈ 2.85 µM) in assay [3]; 0.5 µg/mL (≈ 1.43 µM) in assay [4]; 0.25 µg/mL (≈ 0.713 µM) in assay [5]; 0.5 to 1 µg/mL (≈ 1.43 to 2.85 µM) in assay [6].

On to `CCCCCCCCOc1cc(O)cc(O)c1C(=O)[C@@H](C)CC`, for which the MIC in assay [1] is 0.5 µg/mL (≈ 1.55 µM); in assay [2], 0.25 to 0.5 µg/mL (≈ 0.775 to 1.55 µM); in assay [3], 0.25 to 0.5 µg/mL (≈ 0.775 to 1.55 µM); in assay [4], 0.5 µg/mL (≈ 1.55 µM); in assay [5], 0.25 µg/mL (≈ 0.775 µM); in assay [6], 0.5 µg/mL (≈ 1.55 µM).

Consider `CC(C)=CCC/C(C)=C/COc1cc(O)cc(O)c1C(=O)c1ccccc1`, for which the MIC in assay [1] is 1 µg/mL (≈ 2.73 µM); in assay [2], 1 µg/mL (≈ 2.73 µM); in assay [3] it was 1 µg/mL (≈ 2.73 µM); in assay [4] it was 1 µg/mL (≈ 2.73 µM); in assay [5], 0.5 µg/mL (≈ 1.36 µM); in assay [6], 1 µg/mL (≈ 2.73 µM).

As for `CCCCCCCCCC(=O)c1c(O)cc(O)cc1OC/C=C(\C)CCC=C(C)C`, the MIC worked out at 64 µg/mL (≈ 154 µM) in assay [1]; 512 µg/mL (≈ 1230 µM) in assay [2]; 512 µg/mL (≈ 1230 µM) in assay [3]; 256 µg/mL (≈ 614 µM) in assay [4]; 64 µg/mL (≈ 154 µM) in assay [5]; 512 µg/mL (≈ 1230 µM) in assay [6].

For the compound `CCCCCCCCCCCCOc1cc(O)cc(O)c1C(=O)[C@@H](C)CC`, the MIC was 64 µg/mL (≈ 169 µM) in assay [1]; 16 µg/mL (≈ 42.3 µM) in assay [2]; 128 µg/mL (≈ 338 µM) in assay [3]; 8 µg/mL (≈ 21.1 µM) in assay [4]; 16 µg/mL (≈ 42.3 µM) in assay [5]; 16 µg/mL (≈ 42.3 µM) in assay [6].
